Test results published in ChEMBL document CHEMBL3046081, “Phytotoxic effect, uptake, and transformation of biochanin A in selected weed species” (J Agric Food Chem, 2012).
Active and inactive are the calls of the source. No cut-off for these calls is given here.

Experiments:
[1] = test system: Root; test: Drug metabolism in Echinochloa crus-galli (barnyard grass) root assessed as transformation to dihydrobiochanin A at 400 uM after 14 days measured per gm of dry weight by LC-MS analysis; format: ADME; conditions: 336 h
Summary of the method: (§1)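 Pregerminated seeds, 14 per container, transplanted onto 0.5% agar medium containing biochanin A. Grown at 24 ± 1 °C under a 16 h light/8 h dark photoperiod and harvested 14 days after transplanting. Roots and shoots collected separately, blotted, washed twice, then freeze-dried. Tissue extracted by ASE at 40 °C and analysed by LC-ESI-MS against commercial standards. Two replicates per treatment.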

[2] = test system: Shoot; test: Drug metabolism in Echinochloa crus-galli (barnyard grass) shoot assessed as transformation to sissotrin at 20 uM after 14 days measured per gm of dry weight by LC-MS analysis; format: ADME; conditions: 336 h; summary of the method: as §1
[3] = test system: Shoot; test: Drug metabolism in Echinochloa crus-galli (barnyard grass) shoot assessed as transformation to dihydrobiochanin A at 20 uM after 14 days measured per gm of dry weight by LC-MS analysis; format: ADME; conditions: 336 h; summary of the method: as §1
[4] = test system: Leaf; test: Drug recovery in leaf of Secale cereale (rye) at 5 ng/g by LC-MS analysis
[5] = test system: Shoot; test: Drug metabolism in Echinochloa crus-galli (barnyard grass) shoot assessed as transformation to dihydrobiochanin A at 400 uM after 14 days measured per gm of dry weight by LC-MS analysis; format: ADME; conditions: 336 h; summary of the method: as §1
[6] = test system: Root; test: Drug metabolism in Echinochloa crus-galli (barnyard grass) root assessed as transformation to sissotrin at 20 uM after 14 days measured per gm of dry weight by LC-MS analysis; format: ADME; conditions: 336 h; summary of the method: as §1
[7] = test system: Shoot; test: Drug metabolism in Echinochloa crus-galli (barnyard grass) shoot assessed as transformation to pratensein at 400 uM after 14 days measured per gm of dry weight by LC-MS analysis; format: ADME; conditions: 336 h; summary of the method: as §1
[8] = test system: Root; test: Drug metabolism in Geranium molle root assessed as transformation to genistein at 20 uM after 14 days measured per gm of dry weight by LC-MS analysis; format: ADME; conditions: 336 h; summary of the method: as §1
[9] = test system: Root; test: Drug metabolism in Echinochloa crus-galli (barnyard grass) root assessed as transformation to p-coumaric acid at 20 uM after 14 days measured per gm of dry weight by LC-MS analysis; format: ADME; conditions: 336 h; summary of the method: as §1
[10] = test system: Root; test: Drug uptake in Echinochloa crus-galli (barnyard grass) root at 400 uM after 14 days measured per gm of dry weight by LC-MS analysis; format: ADME; conditions: 336 h
Summary of the method: (§2)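 Pregerminated seeds (14 per container) were grown on 20 mL 0.5% agar medium containing biochanin A, at 24 ± 1 °C with a 16 h light/8 h dark cycle. There were two replicates per treatment: 14 containers for S. noctiflora, 9 for G. molle and E. crus-galli. At 14 days, roots and shoots were harvested separately, washed, blotted and freeze-dried. Extraction was ASE at 40 °C, 1600 psi, 3 cycles. Analysis was LC-ESI-MS SIM against standards.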

[11] = test system: Silene noctiflora; test: Phytotoxicity against Silene noctiflora assessed as root growth inhibition after 2 weeks by agar medium bioassay; format: functional, organism-based; conditions: 336 h
Summary of the method: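 Agar bioassay with eight biochanin A doses (0–400 µM). Seeds were pregerminated 48 h at room temperature, then 10 seedlings (1–2 mm radicle) were placed per Petri dish. Plants grew 2 weeks at 24 ± 1 °C under a 16 h light/8 h dark cycle. Root length was measured, and EC values were taken from a four-parameter log-logistic nonlinear regression fit.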

[12] = test system: Shoot; test: Drug uptake in Geranium molle shoot at 20 uM after 14 days measured per gm of dry weight by LC-MS analysis; format: ADME; conditions: 336 h; summary of the method: as §2
[13] = test system: Root; test: Drug metabolism in Echinochloa crus-galli (barnyard grass) root assessed as transformation to sissotrin at 400 uM after 14 days measured per gm of dry weight by LC-MS analysis; format: ADME; conditions: 336 h; summary of the method: as §1
[14] = test system: Shoot; test: Drug metabolism in Silene noctiflora shoot assessed as transformation to pratensein at 20 uM after 14 days measured per gm of dry weight by LC-MS analysis; format: ADME; conditions: 336 h; summary of the method: as §1
[15] = test system: Root; test: Drug metabolism in Silene noctiflora root assessed as transformation to genistein at 20 uM after 14 days measured per gm of dry weight by LC-MS analysis; format: ADME; conditions: 336 h; summary of the method: as §1
[16] = test system: Root; test: Drug metabolism in Echinochloa crus-galli (barnyard grass) root assessed as transformation to p-coumaric acid at 400 uM after 14 days measured per gm of dry weight by LC-MS analysis; format: ADME; conditions: 336 h; summary of the method: as §1
[17] = test system: Shoot; test: Drug metabolism in Silene noctiflora shoot assessed as transformation to genistein at 20 uM after 14 days measured per gm of dry weight by LC-MS analysis; format: ADME; conditions: 336 h; summary of the method: as §1
[18] = test system: Echinochloa crus-galli; test: Phytotoxicity against Echinochloa crus-galli (barnyard grass) assessed as root growth inhibition at 100 to 400 uM after 2 weeks by agar medium bioassay; format: functional, organism-based
Summary of the method: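 Agar bioassay with eight biochanin A doses (0–400 µM). Seeds were pregerminated 48 h at room temperature, then 10 seedlings were placed per Petri dish and grown 2 weeks at 24 ± 1 °C under a 16 h light/8 h dark cycle. […]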

[19] = test system: Shoot; test: Drug metabolism in Echinochloa crus-galli (barnyard grass) shoot assessed as transformation to sissotrin at 400 uM after 14 days measured per gm of dry weight by LC-MS analysis; format: ADME; conditions: 336 h; summary of the method: as §1
[20] = test system: Root; test: Drug uptake in Silene noctiflora root at 20 uM after 14 days measured per gm of dry weight by LC-MS analysis; format: ADME; conditions: 336 h; summary of the method: as §2
[21] = test system: Root; test: Drug metabolism in Geranium molle root assessed as transformation to genistein at 400 uM after 14 days measured per gm of dry weight by LC-MS analysis; format: ADME; conditions: 336 h; summary of the method: as §1
[22] = test system: Root; test: Drug metabolism in Echinochloa crus-galli (barnyard grass) root assessed as transformation to dihydrobiochanin A at 20 uM after 14 days measured per gm of dry weight by LC-MS analysis; format: ADME; conditions: 336 h; summary of the method: as §1
[23] = test system: Shoot; test: Drug metabolism in Silene noctiflora shoot assessed as transformation to sissotrin at 20 uM after 14 days measured per gm of dry weight by LC-MS analysis; format: ADME; conditions: 336 h; summary of the method: as §2
[24] = test system: Shoot; test: Drug metabolism in Geranium molle shoot assessed as transformation to p-coumaric acid at 400 uM after 14 days measured per gm of dry weight by LC-MS analysis; format: ADME; conditions: 336 h; summary of the method: as §1
[25] = test system: Shoot; test: Drug metabolism in Geranium molle shoot assessed as transformation to dihydrobiochanin A at 20 uM after 14 days measured per gm of dry weight by LC-MS analysis; format: ADME; conditions: 336 h; summary of the method: as §1
[26] = test system: Shoot; test: Drug uptake in Echinochloa crus-galli (barnyard grass) shoot at 20 uM after 14 days measured per gm of dry weight by LC-MS analysis; format: ADME; conditions: 336 h; summary of the method: as §2
[27] = test system: Root; test: Drug metabolism in Silene noctiflora root assessed as transformation to sissotrin at 400 uM after 14 days measured per gm of dry weight by LC-MS analysis; format: ADME; conditions: 336 h; summary of the method: as §1
[28] = test system: Root; test: Drug uptake in Geranium molle root at 20 uM after 14 days measured per gm of dry weight by LC-MS analysis; format: ADME; conditions: 336 h; summary of the method: as §2
[29] = test system: Shoot; test: Drug uptake in Echinochloa crus-galli (barnyard grass) shoot at 400 uM after 14 days measured per gm of dry weight by LC-MS analysis; format: ADME; conditions: 336 h; summary of the method: as §2
[30] = test system: Root; test: Drug metabolism in Geranium molle root assessed as transformation to dihydrobiochanin A at 20 uM after 14 days measured per gm of dry weight by LC-MS analysis; format: ADME; conditions: 336 h; summary of the method: as §1
[31] = test system: Root; test: Drug metabolism in Geranium molle root assessed as transformation to sissotrin at 20 uM after 14 days measured per gm of dry weight by LC-MS analysis; format: ADME; conditions: 336 h; summary of the method: as §1
[32] = test system: Shoot; test: Drug metabolism in Geranium molle shoot assessed as transformation to genistein at 20 uM after 14 days measured per gm of dry weight by LC-MS analysis; format: ADME; conditions: 336 h; summary of the method: as §1

Drug metabolism [1]: 0.27 µmol | Drug metabolism [2]: 0 µmol | Drug metabolism [3]: 0 µmol | Drug recovery [4]: 93% | Drug metabolism [5]: 0.27 µmol | Drug metabolism [6]: 0.48 µmol | Drug metabolism [7]: 0.24 µmol | Drug metabolism [8]: 0.05 µmol | Drug metabolism [9]: 0.15 µmol | Drug uptake [10]: 2.13 µmol | Drug uptake [12]: 1 µmol | Drug metabolism [13]: 1 µmol | Drug metabolism [14]: 0.1 µmol | Drug metabolism [15]: 0.08 µmol | Drug metabolism [16]: 0.11 µmol | Drug metabolism [17]: 0.24 µmol | Drug metabolism [19]: 0 µmol | Drug uptake [20]: 4.65 µmol | Drug metabolism [21]: 0.08 µmol | Drug metabolism [22]: 0.05 µmol | Drug metabolism [23]: 2.36 µmol | Drug metabolism [24]: 0.03 µmol | Drug metabolism [25]: 0.01 µmol | Drug uptake [26]: 0.05 µmol | Drug metabolism [27]: 2.99 µmol | Drug uptake [28]: 9.93 µmol | Drug uptake [29]: 0.67 µmol | Drug metabolism [30]: 0.38 µmol | Drug metabolism [31]: 36.06 µmol | Drug metabolism [32]: 0.09 µmol
SMILES: COc1ccc(-c2coc3cc(O)cc(O)c3c2=O)cc1 [BIOCHANIN]
EC25 [11]: 5.2 µM | EC50 [11]: 35.8 µM | Activity [18]: inactive
